S100A4 inh HTS = inhibitors of S100A4-myosin IIA peptide binding, primary screen, biochemical, fluorescence polarization, TAMRA-MyoIIA peptide; inhibition, % at 10.7 µM; 360,000 tested, 0.14% active;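 active = mean inhibition of at least 70% across replicates, with every replicate also reaching that level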
Target sequence (P26447 whole entry, looked up): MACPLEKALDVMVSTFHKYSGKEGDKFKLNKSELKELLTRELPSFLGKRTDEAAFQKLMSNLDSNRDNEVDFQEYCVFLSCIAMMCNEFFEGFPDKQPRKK
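System – human S100A4 monomer protein, biochemical binding assay · Buffer or medium – Calcium-containing HEPES buffer, pH 7.2 · Timing – 5 min between mix addition and reading · Also added – TAMRA-labelled myosin IIA heavy-chain peptide probe, 5 nM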
CAL PDZ FP-1 = CAL PDZ peptide-binding inhibitors, primary screen, biochemical, fluorescence polarization, Cer-tagged CAL PDZ, HTS; AID 504414, 2011; purified CAL PDZ, TMR-peptide fluorescence polarization, 1 h; Golgi-associated PDZ and coiled-coil motif-containing protein (Homo sapiens), Q9HD26; 330,000 tested, 0.02% active; inhibition, % at 20 µM;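 active = highest replicate inhibition of at least 40%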;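 also: plate controls were DMSO neutral control wells for no effect and unlabeled competitor peptide control wells for full effect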
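Material – purified CerCALP PDZ construct · Detection – FP readout, S and P plane fluorescence · Measure – percent inhibition from loss of millipolarization · Controls – unlabelled peptide for full inhibition, DMSO wells as neutral · Probe or stimulus – TMR-labelled reporter peptide T*-PRC34 bound in PDZ groove · Times – 1 h at RT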
CAL PDZ FP-2 = untagged CAL PDZ binding inhibitors, primary screen, biochemical, fluorescence polarization, HTS; purified CAL PDZ, TMR-peptide fluorescence polarization, 1 h; inhibition, % at 24.9 µM; 300,000 tested, 0.92% active;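 active = mean inhibition of at least 30% with at least half of replicates also reaching 30%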;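 also: 0% = DMSO neutral control and 100% = excess unlabeled competitor peptide PRC23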
dFosB activator = activators of delta FosB homodimer, primary screen, biochemical, fluorescence polarization, TAMRA-CDK5 oligo, single point; Protein FosB (Mus musculus), P13346; purified delta FosB; percent of positive-control signal above neutral wells; activation, % at 25 µM; 340,000 tested, 0.99% active;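 active = mean activation above about 17%, with every replicate also reaching it, limit read from the data, passing the limit was not always enough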
Target sequence (P13346 whole entry, looked up): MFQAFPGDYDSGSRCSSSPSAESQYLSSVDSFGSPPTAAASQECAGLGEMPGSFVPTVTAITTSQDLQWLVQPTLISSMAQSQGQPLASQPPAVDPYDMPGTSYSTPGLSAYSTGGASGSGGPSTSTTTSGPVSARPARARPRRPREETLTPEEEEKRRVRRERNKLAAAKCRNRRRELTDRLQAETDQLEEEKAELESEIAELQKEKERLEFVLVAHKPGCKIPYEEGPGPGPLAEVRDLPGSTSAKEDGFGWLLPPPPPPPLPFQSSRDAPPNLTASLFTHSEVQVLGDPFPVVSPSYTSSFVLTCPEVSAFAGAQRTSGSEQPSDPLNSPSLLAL
C2C12 statin = suppressors of statin myotoxicity in C2C12 myotubes, primary screen, cell-based, single point, plate reader; C2C12 myotubes + simvastatin, ATP luminescence, 48 h; scaled: DMSO 0, geranylgeraniol control 100; 330,000 tested, 0.78% active; AID 602340, 2012; rescue of ATP level, % at 7.49 µM;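 active = mean ATP rescue above about 67%, or every replicate alone reaching that limit, limit read from the data, passing the limit was not always enough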;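 also: myotubes were challenged with 10 µM simvastatin during compound exposure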
CDK5 inh = inhibitors of human CDK5/p35 kinase, primary screen, biochemical, single concentration. Recombinant CDK5/p35, ADP-Glo luminescence, 60 min. Cyclin-dependent kinase 5 (Homo sapiens) + Cyclin-dependent kinase 5 activator 1 (Homo …. inhibition, % at 10 µM. 330,000 tested, 0.01% active;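 active = highest replicate inhibition of at least 50% and at least 75% of replicates reaching 50%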;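 also: plate controls were DMSO neutral control for no effect and GW8510 at 10 µM for full effect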
Starred values were filed as active, the others as inactive; . = not tested or not shown; + = active, no number. Hits are enriched below; roughly 2% of the tested compounds scored in any of these assays.

SMILES	S100A4 inh HTS	CAL PDZ FP-1	CAL PDZ FP-2	dFosB activator	C2C12 statin	CDK5 inh
CCCN1[C@@H]2c3ccc(-c4cccc(F)c4)c(=O)n3C[C@@H]2[C@@H](CO)[C@@H]1C(=O)N[C@H](C)c1ccccc1	0	.	.	.	-8	.
Cc1scc(C(=O)O)c1-c1c(C(=O)O)csc1C	-1	-3	-3	4	.	0
Cc1ccccc1NC(=O)Cc1ccccc1	.	-2	70*	-1	.	0
Cc1cccn2c(=O)c3cc(C(=O)NCCC4=CCCCC4)n(C)c3nc12	0	-3	1	-2	127*	1
O=C1c2ccccc2NC(c2cccc(F)c2)N1Cc1ccco1 (stereo unspecified)	-6	-1	0	0	114*	-1
C[C@@H]1CN([C@H](C)CO)C(=O)Cc2cc(NS(C)(=O)=O)ccc2O[C@@H]1CN(C)Cc1ccc(-c2ccccc2)cc1	-12	.	.	.	95*	.
NC(Cc1ccc(C(F)(F)F)cc1)c1csc(NC(=O)Nc2ccccc2Cc2ccccc2)n1 (stereo unspecified)	-3	.	.	.	-20	.
CN(C)C(=O)C[C@@H]1C=C[C@H](NC(=O)C2CCC2)[C@@H](CO)O1	-8	.	.	.	-17	.
O=C(OCc1cc2ccccc2[nH]c1=O)C1CCCCC1	.	.	-6	-7	-7	0
O=C(CCCOc1ccccc1)Nc1ncccn1	.	-2	-5	-2	.	1
CCCC(=O)Nc1c(-c2ccc(OC)cc2)c(=O)c2ccccc2n1C	.	.	-4	-1	-6	0
CCOc1ccc(C(=O)NCC(=O)OCC(=O)Nc2nnc(-c3ccccc3)o2)cc1	1	-1	8	-9	15	0
CCCCCN(C(=O)CCC(=O)OCC(=O)N(C)C1CCCCC1)c1c(N)n(CCCC)c(=O)[nH]c1=O	-3	-1	-2	6	.	2
O=C(CS(=O)(=O)c1ccccc1)Nc1ccc(S(=O)(=O)Nc2ncccn2)cc1	0	0	4	-2	.	1
CC(=O)c1cccc(NC(=O)c2ccc(OC3CSC3)cc2)c1	-16	1	.	4	.	0
S=C(N/N=C/c1ccc2ncccc2c1)Nc1ccccc1	-7	-3	33*	-19	.	1
O=C(O)c1cccc(S(=O)(=O)NNc2ccccc2C(F)(F)F)c1	-18	0	+	-2	17	1
CC(C)C(c1nnnn1C1CCCCC1)N1CCc2ccccc21 (stereo unspecified)	.	0	2	-7	9	-1
O=S(=O)(c1ccccc1)N1CCN=C1SCc1ccc(Cl)c(Cl)c1	.	-1	-4	-5	.	-1
Cc1ccc(-n2c(SCC(=O)NCc3cccs3)nnc2-c2ccoc2C)cc1	.	-2	3	-6	8	0
CN(C(=O)c1cccc(NC(=O)c2ccccc2)c1)C1CCCCC1	-14	-1	48*	2	-5	-1
c1coc(-c2nc3ccccc3s2)c1	0	0	4	2	120*	-2
Cc1c(NC(=O)C(C)Sc2ccccc2)c(=O)n(-c2ccccc2)n1C (stereo unspecified)	.	0	-2	-2	0	0

High-throughput results: PubChem, Broad Institute
